For 16 molecules, Activity and IC50 results are on record in ChEMBL document CHEMBL1157250, “Bioactive dibenzylbutyrolactone and dibenzylbutanediol lignans from Peperomia duclouxii” (J Nat Prod, 2006).

pIC50: −log10 of the molar value.

The nature of assay [1]: Reversal of multidrug resistance in human 2780AD cells assessed as accumulation of calcein at 2.5 ug/mL after 15 mins by fluorescence technique relative to verapamil. Format: functional, A2780 ADR. In outline:
(§1)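 Same 2780AD set-up: 24 h pre-culture, then a 15 min compound pre-exposure (DMSO/PBS(-) dilution), calcein AM added (1 µM in PBS(-) as added) for 60 min, cold PBS(-) washes, and a calcein fluorescence read. Accumulation is expressed relative to that obtained with verapamil at the same concentration, mean of triplicates.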

Assay [2] is described as follows: Reversal of multidrug resistance in human 2780AD cells assessed as accumulation of calcein at 25 ug/mL after 15 mins by fluorescence technique relative to control. It counts as functional, A2780 ADR. In outline:
(§2)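 MDR ovarian 2780AD cells (RPMI-1640, 10% FBS), ca. 1 × 10^5 per well, held 24 h at 37 °C in 5% CO2. Compounds in DMSO diluted with PBS(-) were added 15 min before calcein AM (1 µM in PBS(-) as added), incubated 60 min, then washed with cold PBS(-). Calcein fluorescence is given as a percentage of untreated control, mean of triplicates.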

Assay [3] can be described thus: Reversal of multidrug resistance in human 2780AD cells assessed as accumulation of calcein at 25 ug/mL after 15 mins by fluorescence technique relative to verapamil. Format: functional, A2780 ADR. In outline:
as §1

Assay [4] in a line: Growth inhibition of human WI38 cells after 48 hrs by WST8 assay. The note with it: WI-38, 48 h. Format: cell-based. The gist of the method:
(§3)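 Cells seeded at ca. 5000 per well, held 24 h at 37 °C in 5% CO2, then exposed 48 h to samples dissolved in DMSO. Media with 10% FBS: WI-38 in Eagle's MEM, VA-13 in RITC 80-7, HepG2 in D-MEM. WST-8 formazan read at 450 nm. Viability is background-corrected versus control, IC50 is taken from viability–concentration plots, and values are means of three independent experiments.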

Assay [5] can be described thus: Reversal of multidrug resistance in human 2780AD cells assessed as accumulation of calcein at 0.25 ug/mL after 15 mins by fluorescence technique relative to verapamil. Format: functional, A2780 ADR. The gist of the method: as §1
Assay [6] can be described thus: Reversal of multidrug resistance in human 2780AD cells assessed as accumulation of calcein at 2.5 ug/mL after 15 mins by fluorescence technique relative to control. Format: functional, A2780 ADR. In outline:
as §2

Assay [7] is described as follows: Reversal of multidrug resistance in human 2780AD cells assessed as accumulation of calcein at 0.25 ug/mL after 15 mins by fluorescence technique relative to control. Format: functional, A2780 ADR. The gist of the method:
as §2

For the next assay, the system named is HepG2. In words: Growth inhibition of human HepG2 cells after 48 hrs by WST8 assay. It counts as functional, cell-based. The note with it: HepG2, 48 h. In outline:
as §3
A general note: Tetrazolium dyes change colour on reduction, which living cells bring about.

The test system of the next assay is WI-38 VA13. In words: Growth inhibition of human VA13 cells after 48 hrs by WST8 assay. The note with it: WI-38 VA13, 48 h. Format: functional, cell-based. The gist of the method: as §3

Usually pIC50 stands for the IC50 on a negative log10 scale, so that one unit is a factor of ten. Lower therefore signals a high IC50. Consider `COc1cc(C[C@@H]2C(=O)OC[C@H]2Cc2cc(OC)c3c(c2)OCO3)cc(OC)c1OC`, for which the Activity is 102% in [1]; 155% in assay [2]; 116% in assay [3]; 92% in assay [5]; 99% in assay [6]; 96% in [7]. Besides, the pIC50 in assay [4] was below 3.63; in the assay on HepG2 it was 4.37; with WI-38 VA13, 3.93.
As to `COc1cc(C[C@@H]2C(=O)OC[C@H]2Cc2cc(OC)c3c(c2)OCO3)ccc1O`, the Activity in assay [1] is 89%; in assay [2], 85%; in [3], 64%; in assay [5] it was 74%; in assay [6], 86%; in [7], 77%. Besides, the negative logarithm of the IC50 (pIC50) was below 3.59 in [4], 3.70 in the assay on HepG2 and 3.68 in the assay with WI-38 VA13.
Turning to `COc1cc(C[C@@H]2COC(=O)[C@H]2Cc2cc(OC)c3c(c2)OCO3)cc2c1OCO2`, the Activity in assay [1] was 86%; in assay [2], 116%; in assay [3], 81%; in assay [5], 104%; in [6], 91%; in assay [7] it was 93%. In addition, the pIC50 in assay [4] was below 3.62; in the assay on HepG2, 3.68; in the assay on WI-38 VA13, 3.89.
Take `COc1cc(C(=O)[C@@H]2C(=O)OC[C@H]2Cc2cc(OC)c3c(c2)OCO3)cc(OC)c1O`: the pIC50 in assay [4] was 3.76; with HepG2, 3.73; in the assay on WI-38 VA13 it was 3.90.
For the molecule `COc1cc(/C=C2/C(=O)OC[C@H]2Cc2cc(OC)c3c(c2)OCO3)cc(OC)c1O`, the Activity was 93% in assay [1]; 114% in [2]; 86% in [3]; 87% in assay [5]; 90% in assay [6]; 90% in assay [7]. In addition, the pIC50 in [4] was 3.62; in the assay with HepG2, 3.70; in the assay with WI-38 VA13 it was 3.81.
Take `COc1cc([C@@H](O)[C@H]2C(=O)OC[C@@H]2Cc2cc(OC)c3c(c2)OCO3)cc(OC)c1O`: the Activity in assay [1] was 96%; in assay [2], 104%; in assay [3] it was 78%; in assay [5], 88%; in assay [6] it was 93%; in [7] it was 91%. Further, the pIC50 in [4] is below 3.64; in the assay on HepG2 it was below 3.64; in the assay with WI-38 VA13, 3.64.
As to `COc1cc(C[C@@H]2COC(=O)[C@H]2Cc2ccc3c(c2)OCO3)cc2c1OCO2`, the Activity in [1] was 70%; in assay [2] it was 96%; in assay [3] it was 67%; in assay [5], 102%; in [6] it was 74%; in [7], 91%. Further, the pIC50 (in assay [4]; with HepG2; in the assay on WI-38 VA13) was below 3.59 in each case.
For `COc1cc(C[C@@H]2C(=O)OC[C@H]2Cc2ccc3c(c2)OCO3)cc2c1OCO2`, the Activity in assay [1] was 103%; in assay [2] it was 124%; in [3], 86%; in [5] it was 90%; in [6] it was 109%; in assay [7], 80%. Further, the pIC50 in assay [4] was below 3.59; in the assay on HepG2, 4.58; in the assay with WI-38 VA13, 4.63.
With `COc1cc(C[C@@H](CO)[C@H](CO)Cc2cc(OC)c3c(c2)OCO3)cc2c1OCO2`, the Activity in assay [1] is reported as 107%; in [2], 121%; in [3], 91%; in assay [5] it was 93%; in assay [6], 103%; in assay [7], 97%. The pIC50 is 3.73 in assay [4], 3.82 in the assay with HepG2 and 3.66 with WI-38 VA13.
With `COc1cc(C[C@@H]2C(=O)OC[C@H]2Cc2ccc3c(c2)OCO3)cc(OC)c1O`, the Activity in assay [1] is on record as 97%; in assay [2], 127%; in assay [3] it was 96%; in assay [5] it was 90%; in [6] it was 94%; in [7], 93%. Moreover, the figures for the pIC50 (in assay [4]; in the assay with HepG2; with WI-38 VA13) were below 3.59, below 3.59 and 3.74, respectively.
Regarding `COc1cc(C[C@@H]2C(=O)OC[C@H]2Cc2cc(OC)c3c(c2)OCO3)cc(O)c1O`, the Activity in [1] was 86%; in [2] it was 120%; in assay [3], 84%; in assay [5], 110%; in [6], 91%; in assay [7] it was 98%. Moreover, the negative-log IC50 (pIC50) in assay [4] is 3.85; in the assay with HepG2 it was 3.79; in the assay on WI-38 VA13, 3.74.
With `COc1cc(C[C@H](COC(C)=O)[C@@H](COC(C)=O)Cc2cc(OC)c3c(c2)OCO3)cc2c1OCO2`, the pIC50 (in assay [4]; in the assay on HepG2; in the assay with WI-38 VA13) was below 3.70 each time.
On to `COc1cc(C[C@@H]2C(=O)OC[C@H]2Cc2cc(OC)c3c(c2)OCO3)cc(OC)c1O`, for which the Activity in assay [1] is given as 94%; in [2], 129%; in [3] it was 97%; in [5] it was 83%; in assay [6] it was 91%; in assay [7] it was 86%. For the same molecule, the results for the pIC50 (in assay [4]; in the assay with HepG2; with WI-38 VA13) were 3.71, 3.69 and 3.88, respectively.
For the molecule `COc1cccc2c1C(=O)c1c(O)c3c(c(O)c1C2=O)C[C@@](O)(C(=O)CO)C[C@@H]3O[C@H]1C[C@H](N)[C@H](O)[C@H](C)O1` [DOXORUBICIN], the pIC50 in assay [4] was 6.42; with HepG2 it was 6.16; in the assay with WI-38 VA13, 6.66.
Consider `CC(=O)O[C@H]1C(=O)[C@@]2(C)[C@H]([C@H](OC(=O)c3ccccc3)[C@]3(O)C[C@H](OC(=O)[C@H](O)[C@@H](NC(=O)c4ccccc4)c4ccccc4)C(C)=C1C3(C)C)[C@]1(OC(C)=O)CO[C@@H]1C[C@@H]2O` [PACLITAXEL], for which the pIC50 was 7.47 in [4], 5.16 in the assay with HepG2 and 8.37 with WI-38 VA13.
As for `COc1ccc(CCN(C)CCCC(C#N)(c2ccc(OC)c(OC)c2)C(C)C)cc1OC` (centres undefined) [VERAPAMIL], the Activity in [2] is recorded as 144%; in assay [6] it was 106%; in assay [7], 104%.
